From ChEMBL document CHEMBL1131155, “Design of new topoisomerase II inhibitors based upon a quinobenzoxazine self-assembly model” (J Med Chem, 1998)

Columns and labels:
[1] = system: Raji; experiment: The compound was tested for the concentration to inhibit 50% of Raji lymphoma cells.; type: functional, cell-based; settings: Homo sapiens
Procedure, shortened: (§1)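 Exponentially growing cells seeded on day 0. Graded compound concentrations added in duplicate on day 1, then incubated at 37 °C. MTT (1 mg/mL in PBS) given for 4 h at 37 °C and formazan dissolved in 0.4 N HCl/isopropanol. Absorbance read at 570 nm against a 630 nm reference. IC50 derived from the dose-response curve.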

[2] = target: DNA topoisomerase II (Homo sapiens, UniProt P11388+Q02880); experiment: Inhibition of topoisomerase II as conversion of catenated to decatenated KDNA; type: protein assay
Procedure, shortened: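 kDNA (0.25 μg) preincubated 10 min with varied compound levels in 50 mM Tris-HCl pH 8, 120 mM KCl, 10 mM MgCl₂, 0.5 mM ATP and DTT. Then 2 units human topo II (170-kDa form) added, 37 °C for 30 min. Stopped with sarkosyl stop buffer. Products resolved on 1% agarose with ethidium bromide and quantified by fluorescence scanning.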

[3] = system: DU-145; experiment: The compound was tested for the concentration to inhibit 50% of DU-145 prostate cells.; type: functional, cell-based; settings: Homo sapiens; procedure, shortened: as §1
[4] = system: Nucleic Acid; experiment: Tested for the DNA unwinding concentration that causes a shift of the topoisomers from the original to the middle position between the relaxed and the supercoiled bands.; type: functional
Procedure, shortened: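 Supercoiled pHOT1 DNA (0.25 μg) relaxed with 5 units topo I, 37 °C for 30 min. Drug at various concentrations then added and incubated a further 30 min. Stopped with 1% SDS, proteinase K treatment at 56 °C, and chloroform-isoamyl alcohol extraction. Topoisomers run on 1% agarose in TPE with 0.2 μg/mL chloroquine, 10 V for 20 h. Gel post-stained with ethidium and scanned.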

[5] = system: NCI-H226; experiment: The compound was tested for the concentration to inhibit 50% of H226 non-small cell lung cells.; type: functional, cell-based; settings: Homo sapiens; procedure, shortened: as §1
[6] = system: MDA-MB-231; experiment: The compound was tested for the concentration to inhibit 50% of MDA-231 breast cancer cell lines.; type: functional, cell-based; settings: Homo sapiens; procedure, shortened: as §1
[7] = system: B16; experiment: The compound was tested for the concentration to inhibit 50% of B16 murine melanoma cells.; type: functional, cell-based; settings: Mus musculus; procedure, shortened: as §1
[8] = system: HT-29; experiment: The compound was tested for the concentration to inhibit 50% of HT-29 colon cells.; type: functional, cell-based; settings: Homo sapiens; procedure, shortened: as §1

Row | SMILES | IC50 [1] [µM] | IC50 [2] [µM] | IC50 [3] [µM] | DNA unwinding concentration [4] [µM] | IC50 [5] [µM] | IC50 [6] [µM] | IC50 [7] [µM] | IC50 [8] [µM]
1 | N[C@H]1CCN(c2c(F)cc3c(=O)c(C(=O)O)cn4c3c2Oc2ccccc2-4)C1 | 0.05 | 0.51 | 0.16 | 50 | 0.09 | 0.16 | 0.17 | 0.16
2 | N[C@@H]1CCN(c2c(F)cc3c(=O)c(C(=O)O)cn4c3c2Oc2cc3ccccc3cc2-4)C1 | 0.032 | 0.42 | 0.048 | 15 | 0.022 | 0.021 | 0.14 | 0.022
3 | N[C@H]1CCN(c2c(F)cc3c(=O)c(C(=O)O)cn4c3c2Oc2c-4ccc3ccccc23)C1 | 0.02 | 0.49 | 0.064 | 10 | 0.027 | 0.084 | 0.18 | 0.051
4 | N[C@H]1CCN(c2c(F)cc3c(=O)c(C(=O)O)cn4c3c2Oc2ccc3ccccc3c2-4)C1 | 0.082 | 0.72 | 0.14 | 19 | 0.13 | 0.19 | 0.13 | 0.27
5 | N[C@H]1CCN(c2c(F)cc3c(=O)c(C(=O)O)cn4c3c2Oc2cc3ccccc3cc2-4)C1 | 0.029 | 0.44 | 0.03 | 13 | 0.014 | 0.01 | 0.02 | 0.023
6 | O=C(O)c1cn2c3c(c(N4CCNCC4)c(F)cc3c1=O)Oc1ccc3ccccc3c1-2 | 0.8 | 9.6 | 0.84 | > 100 | 2.1 | 2.2 | 2.1 | 2
7 | N[C@@H]1CCN(c2c(F)cc3c(=O)c(C(=O)O)cn4c3c2Oc2ccc3ccccc3c2-4)C1 | 0.16 | 1.22 | 0.36 | 35 | 2.4 | 0.35 | 0.68 | 0.36
8 | O=C(O)c1cn2c3c(c(N4CCNCC4)c(F)cc3c1=O)Oc1c-2ccc2ccccc12 | 0.21 | 1.84 | 0.14 | > 100 | 0.2 | 0.38 | 0.65 | 0.36
9 | O=C(O)c1cn2c3c(c(N4CCNCC4)c(F)cc3c1=O)Oc1cc3ccccc3cc1-2 | 0.0072 | 0.64 | 0.075 | > 100 | > 100 | > 1000 | 0.045 | 6.8
10 | NC1CCN(c2c(F)cc3c(=O)c(C(=O)O)cn4c3c2Oc2ccc3ccccc3c2-4)C1 (stereo unspecified) | 0.086 | 0.77 | 0.2 |  | 0.14 | 0.15 | 0.44 | 0.18
11 | NC1CCN(c2c(F)cc3c(=O)c(C(=O)O)cn4c3c2Oc2c-4ccc3ccccc23)C1 (stereo unspecified) | 0.018 | 0.55 | 0.017 |  | 0.022 | 0.027 | 0.04 | 0.03
12 | N[C@@H]1CCN(c2c(F)cc3c(=O)c(C(=O)O)cn4c3c2Oc2c-4ccc3ccccc23)C1 | 0.034 | 0.24 | 0.03 | 3 | 0.013 | 0.005 | 0.02 | 0.026
13 | NC1CCN(c2c(F)cc3c(=O)c(C(=O)O)cn4c3c2Oc2cc3ccccc3cc2-4)C1 (stereo unspecified) | 0.038 | 0.77 | 0.025 |  | 0.004 | 0.023 | 0.1 | 0.028
